From ChEMBL document CHEMBL2046297, “Synthesis and evaluation of substituted dibenzo[c,e]azepine-5-ones as P-glycoprotein-mediated multidrug resistance reversal agents” (Bioorg Med Chem Lett, 2012) come the findings set out here.

Calls of active or inactive are those of the source. The rule behind the calls is not given here. A value given as a limit tells only on which side of the number the result lay.

Series [1] has as its target ATP-dependent translocase ABCB1 (Homo sapiens, UniProt P08183). Put plainly: Inhibition of P-glycoprotein-mediated rhodamine 123 uptake expressed in multidrug-resistant human K562/A02 cells assessed as fluorescence activity ratio at 10 uM after 72 hrs by flow cytometry relative to untreated control. In kind it is cell-based. Particulars: k562/a02, 72 h. An outline of the steps: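 Rh123 accumulation in P-gp-overexpressing K562/A02 cells with compound at 10 µM. FAR is the ratio of mean Rh123 fluorescence intensity in treated versus untreated cells. VRP served as positive control.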

Series [2] concerns K562. Put plainly: Antiproliferative activity against human K562 cells after 72 hrs by MTS assay. In kind it is functional, cell-based. To be noted: K562, 72 h. The method, boiled down: (§1)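 Growth inhibition of parental K562 and drug-resistant K562/A02 leukemia cells, measured by MTS after 72 h exposure. IC50 is the concentration giving a 50% drop in cell growth. Values are means of three experiments. ADR served as positive control.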

Series [3] is described as follows: Antiproliferative activity against multidrug-resistant human K562/A02 cells overexpressing p-glycoprotein after 72 hrs by MTS assay. To be noted: K562/A02, 72 h. The class given is functional, cell-based. An outline of the steps:
as §1
In general terms: Tetrazolium assays rely on reduction of a dye to a coloured formazan, in cell work by metabolically active cells.

For series [4], the system named is K562/A02. Put plainly: Inhibition of Pgp-mediated multidrug-resistance in human K562/A02 cells assessed as potentiation of adriamycin-induced cytotoxicity after 72 hrs by MTS assay. In kind it is cell-based. An outline of the steps:
(§2)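 Chemosensitization was tested by co-treating K562/A02 cells with 2 µM ADR or K562 cells with 0.04 µM ADR, plus compound at 2.5, 5 or 10 µM, for 72 h. Survival was read by MTS and compared with ADR alone. VRP served as positive control.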

For series [5], the system named is K562/A02. Put plainly: Survival of human K562/A02 cells in presence of adriamycin at 2.5 uM after 72 hrs by MTS assay.
Series [6] concerns K562/A02. Put plainly: Survival of human K562/A02 cells in presence of adriamycin at 5 uM after 72 hrs by MTS assay.
The test system of series [7] is K562/A02. Put plainly: Survival of human K562/A02 cells in presence of adriamycin at 10 uM after 72 hrs by MTS assay.
Series [8] has as its system K562. Put plainly: Potentiation of adriamycin-induced cytotoxicity in human K562 cells after 72 hrs by MTS assay. In kind it is functional, cell-based. The method, boiled down: as §2
Series [9] concerns K562/A02. Put plainly: Inhibition of Pgp-mediated adriamycin efflux in multidrug-resistance human K562/A02 cells assessed as increase in intracellular accumulation of adriamycin after 60 mins by FACS flow cytometry. In kind it is cell-based. The method, boiled down:
(§3)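 K562/A02 cells were incubated with 0.5 µM Rh123 or 0.5 µM ADR, with or without 0.33, 3.3 or 10 µM compound, at 37 °C for 30 min. K562 cells received dye only. Cells were washed twice in PBS, resuspended in medium and left 60 min at 37 °C for efflux. Read-out was fluorescence microscopy or flow cytometry (ex/em 488/520 nm Rh123; 488/570 nm ADR). Vehicle was 0.1% DMSO.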
(In general: A flow cytometer gives signals particle by particle.)

In series [10] the test system is K562/A02. Put plainly: Inhibition of Pgp-mediated rhodamine-123 efflux in multidrug-resistance human K562/A02 cells assessed as increase in intracellular accumulation of rhodamine-123 after 60 mins by fluorescence microscopic analysis. In kind it is cell-based. An outline of the steps:
as §3

Chain of ATP-dependent translocase ABCB1 (P08183 whole entry): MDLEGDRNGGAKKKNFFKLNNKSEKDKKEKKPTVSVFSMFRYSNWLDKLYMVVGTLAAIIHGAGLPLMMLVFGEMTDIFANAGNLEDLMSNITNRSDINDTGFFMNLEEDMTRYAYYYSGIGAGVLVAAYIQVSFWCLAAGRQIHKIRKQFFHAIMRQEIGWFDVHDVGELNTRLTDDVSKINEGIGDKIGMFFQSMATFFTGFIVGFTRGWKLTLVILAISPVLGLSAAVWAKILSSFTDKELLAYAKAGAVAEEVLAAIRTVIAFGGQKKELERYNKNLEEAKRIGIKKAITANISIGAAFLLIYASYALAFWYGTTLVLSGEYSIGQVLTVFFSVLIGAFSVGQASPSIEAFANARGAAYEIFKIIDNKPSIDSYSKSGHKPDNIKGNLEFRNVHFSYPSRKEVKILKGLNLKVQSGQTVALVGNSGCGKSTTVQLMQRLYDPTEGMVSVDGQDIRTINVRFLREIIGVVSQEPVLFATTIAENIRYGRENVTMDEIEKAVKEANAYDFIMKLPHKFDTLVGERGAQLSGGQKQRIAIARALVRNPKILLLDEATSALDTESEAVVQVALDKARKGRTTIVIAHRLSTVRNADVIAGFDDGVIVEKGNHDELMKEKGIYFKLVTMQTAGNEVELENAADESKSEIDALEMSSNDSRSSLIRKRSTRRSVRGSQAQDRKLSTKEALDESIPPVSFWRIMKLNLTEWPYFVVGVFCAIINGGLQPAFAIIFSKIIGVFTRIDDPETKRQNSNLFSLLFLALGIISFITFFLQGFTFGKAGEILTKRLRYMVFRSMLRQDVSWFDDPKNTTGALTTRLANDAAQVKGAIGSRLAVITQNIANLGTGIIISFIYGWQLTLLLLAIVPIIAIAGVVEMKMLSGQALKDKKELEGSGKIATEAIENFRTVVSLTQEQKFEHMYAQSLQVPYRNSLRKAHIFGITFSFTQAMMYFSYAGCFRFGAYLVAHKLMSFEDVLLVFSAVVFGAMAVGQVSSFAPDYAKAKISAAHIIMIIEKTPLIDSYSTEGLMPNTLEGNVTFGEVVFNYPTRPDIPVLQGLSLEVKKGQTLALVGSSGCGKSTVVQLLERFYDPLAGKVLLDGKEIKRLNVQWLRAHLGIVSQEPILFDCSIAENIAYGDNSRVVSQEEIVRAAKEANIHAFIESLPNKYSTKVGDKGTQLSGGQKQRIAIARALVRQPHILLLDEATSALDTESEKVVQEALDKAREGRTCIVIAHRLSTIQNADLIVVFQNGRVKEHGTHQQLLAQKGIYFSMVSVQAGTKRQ

For orientation: IC50 means the point on the concentration scale where inhibition reaches its midpoint. A high value points to lower potency. Turning to `COc1cc2c(c3c1OCO3)-c1c(cc(OC)c3c1OCO3)C(=O)N(CCN1CCCC1)C2`, the Ratio in series [1] is reported as 1.65. Further, the IC50 (in the series with K562 [2]; in series [3]) was over 100 µM in each case.

As to `COc1cc2c(c3c1OCO3)-c1c(cc(OC)c3c1OCO3)C(=O)N(CCN1CCN(Cc3ccccc3)CC1)C2`, the inhibition result in the series with K562/A02 [4], in the series on K562/A02 [9] and in the series on K562/A02 [10] was “Dose-dependent effect” each time. Further, the survival rate is 33.9% in the series on K562/A02 [5], 19.9% in the series with K562/A02 [6] and 7.5% in the series with K562/A02 [7]. Also, the Ratio in [1] stood at 14.11. Besides, the result with K562 [8] was inactive. The IC50 turned out to be 49.2 µM in the series with K562 [2] and 56.3 µM in series [3].

As for `CCN(CC)CCN1Cc2cc(OC)c3c(c2-c2c(cc(OC)c4c2OCO4)C1=O)OCO3`, the Ratio in series [1] is recorded as 2.57. Besides, the IC50 with K562 [2] came out at 62.4 µM; in series [3] it was 94.8 µM.

`CCCN(CCC)CCN1Cc2cc(OC)c3c(c2-c2c(cc(OC)c4c2OCO4)C1=O)OCO3`: the Ratio in [1] was found to be 2.84. For the same molecule, the IC50 (with K562 [2]; in [3]) was over 100 µM in each case.

Turning to `COc1cc2c(c3c1OCO3)-c1c(cc(OC)c3c1OCO3)C(=O)N(CCN1CCCCC1)C2`, the Ratio in series [1] is 3.46. Further, the IC50 in the series with K562 [2] amounted to 90 µM; in series [3] it was 91.1 µM.

`COc1ccc(CCN(C)CCCC(C#N)(c2ccc(OC)c(OC)c2)C(C)C)cc1OC` (configuration not stated) [VERAPAMIL]: the Ratio in [1] turned out to be 4.16.

Turning to `COc1cc2c(c3c1OCO3)-c1c(cc(OC)c3c1OCO3)C(=O)N(CCN(C)C)C2`, in series [1], the Ratio is given as 1.44. The IC50 (with K562 [2]; in [3]) was over 100 µM throughout.

On to `COc1cc2c(c3c1OCO3)-c1c(cc(OC)c3c1OCO3)C(=O)N(CCN1CCN(C)CC1)C2`, for which, in [1], the Ratio is 1.03. Moreover, the IC50 (in the series with K562 [2]; in series [3]) was over 100 µM throughout.

As for `COc1cc2c(c3c1OCO3)-c1c(cc(OC)c3c1OCO3)C(=O)N(CCN1CCOCC1)C2`, the Ratio in series [1] is 3.23. Moreover, the IC50 (in the series with K562 [2]; in series [3]) was over 100 µM in each case.
